Assay results as given in PMC8809242 (Acta Pharmacologica Sinica, 2022).

Assays:
GR = GR nuclear translocation, confocal microscopy in A549 cells; type: cell-based, human; settings: 10 μM, 2 h
[1] = system: NF-κB-dependent transcription (GR transrepression); type: cell-based; settings: Homo sapiens, HeLa, read-out: IC50, NF-κB Luc transrepression
Procedure, shortened: (§1)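 HeLa cells grown 24 h in 5% CSS DMEM, then lipofected for 24 h with 71 ng GRα, 5 ng Renilla, and 24 ng reporter (NF-κB-Luc or 5×AP-1-Luc). Cells were stimulated with TNF-α 5 ng/mL (NF-κB) or PMA 1 ng/mL (AP-1) plus test compound. Lysates were read by dual firefly/Renilla luciferase.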

PR = PR selectivity, ARR3tk-luciferase reporter in PC3 cells transfected with hPR; type: cell-based, human; settings: various concentrations, 16 h; 10 nM progesterone = 100%
Procedure, shortened: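 PR counter-screen in PC3 cells: 1 × 10^4 cells/well in 3% CSS DMEM for 24 h. Lipofection for 24 h with 50 ng hPR, 50 ng ARR3tk-luciferase, and 5 ng Renilla per well. Then 16 h exposure to 10 nM progesterone or test compound, and luciferase measurement.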

RAW264.7 cells [2] = type: cell-based, mouse; settings: 10 μM with 20 ng/mL LPS overnight
AR = type: cell-based, human; settings: various concentrations, 72 h; 10 nM DHT = 100%
MR = MR selectivity, MMTV luciferase reporter in 293T cells transfected with pCMV-hMR; type: cell-based, human; settings: various concentrations, 16 h; 10 nM aldosterone = 100%
Procedure, shortened: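 Human MR counter-screen. 293T cells were seeded at 1 × 10^4 cells/well in 3% CSS DMEM for 24 h. They were then lipofected for 24 h with 71 ng pCMV-hMR, 24 ng pGL4.36 MMTV-luc2P, and 5 ng Renilla. Next they were treated for 16 h with 10 nM aldosterone or test compound. Firefly luciferase read-out.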

RAW264.7 cells [3] = assay: Real-time quantitative PCR in LPS-stimulated RAW264.7 cells; type: cell-based, mouse; settings: RAW264.7, 20 ng/mL LPS, 10 μM, 18 h
Procedure, shortened: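 Mouse RAW264.7 macrophages (1 × 10^6 per well) were cultured 24 h in 3% CSS DMEM. They were then co-treated with 20 ng/mL LPS and 10 μM test compound for 18 h. Total RNA was reverse-transcribed and target transcripts were measured by SYBR Green qPCR, with GAPDH normalisation and 2^−ΔΔCt relative quantitation.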

[4] = system: AP-1-dependent transcription (GR transrepression); type: cell-based; settings: Homo sapiens, HeLa, read-out: IC50, AP-1 Luc transrepression
Procedure, shortened: as §1

IC50 [1] [nM] | IC50 [4] [nM] | SMILES | GR nuclear translocation (GR) | off-target activation effect on PR (PR) | number of repressed genes (RNA-seq) (RAW264.7 cells [2]) | off-target activation effect on AR (AR) | off-target activation effect on MR (MR) | SOCS3 mRNA regulation (Q-PCR) (RAW264.7 cells [3])
– | – | CC(C)[C@H](NC(=O)C(C)(F)F)[C@H](Oc1ccc2c(cnn2-c2ccc(=O)n(C)c2)c1)c1ccccc1 [Azd9567] | promoted the translocation of GR from the cytoplasm to the nucleus | – | – | – | – | –
14 ± 2.19 | 48.8 ± 7.1 | C[C@@H]1C[C@H]2[C@@H]3CCC4=CC(=O)C=C[C@]4(C)[C@@]3(F)[C@@H](O)C[C@]2(C)[C@@]1(O)C(=O)CO [Dex, dexamethasone] | promoted the translocation of GR from the cytoplasm to the nucleus | strong activation effects | 117 | strong activation effects | strong activation effects | downregulated only by HT-15 but not Dex
